Experimental data reported in PMC4668232 (Cancer research, 2015).
One block for each molecule: values may come before it. Numbered stars: 1 amine (or outer) side, 2 acyl side, 3 side chain; on linkers, the order of the positions; unused ones are H or OH. Peptide text beside a SMILES is read from it. * marks the point of attachment. AMC = Cc1cc(=O)oc2cc(N*)ccc12; Suc = O=C(CCC(=O)[*:2])[*:1]; Cbz = O=C(OCc1ccccc1)*

How the values were obtained:
[1] = tested on: 26S proteasome activity in COS1 cells expressing Ub^G76V-GFP; test: Ubiquitin G76V-GFP assay; assay type: cell-based, African green monkey; conditions: 8 h; for Effect on GFP levels: BITC, PEITC 12 μM, WP1130 5 μM
[2] = tested on: K63-linked Ub in BaF3/p210 cells; test: K63-linked HMW-Ub accumulation, whole cell lysate western blot; assay type: cell-based, mouse; conditions: 4 h
Mcl-1 in BaF3/p210 cells = test: Mcl-1 levels, western blot; assay type: cell-based, mouse; conditions: 4 h
Flag-Mcl-1 in COS1 cells = test: Flag-Mcl-1 ubiquitination, immunoprecipitation; assay type: cell-based, African green monkey; conditions: COS1 cells expressing Flag-Mcl-1, 2 h
[3] = tested on: K48-linked Ub in BaF3/p210 cells; test: K48-linked HMW-Ub accumulation, whole cell lysate western blot; assay type: cell-based, mouse; conditions: 4 h; for Accumulation of K48-linked HMW-Ub: bortezomib 20 nM; for Increase in K48-linked Ub: 15 μM
human 20S proteasome = human 20S proteasome (Homo sapiens, UniProt P28074); test: 20S proteasome assay; assay type: biochemical; conditions: substrate; Hill coefficient = 2; pH 7.6, 25 °C
[4] = tested on: proteasome activity of rabbit reticulocyte lysate; test: Proteasome activity of rabbit reticulocyte lysate; assay type: biochemical; conditions: substrate; Hill coefficient = 1.3
DUBs = assay type: biochemical, mouse; conditions: for Labeling of several DUBs (bands between 120 and 300 kDa): cell lysates, HA-UbVS; for Reversibility of inhibition of DUB labeling: lysate incubated with 250 μM ITC, then diluted 20-fold into HA-UbVS
cancer cell lines = conditions: read-out: EC50, inhibition of cell growth; exposure for only 3 h; cited from earlier work
USP24 = USP24 (Mus musculus, UniProt B1AY13); test: DUB activity profiling in cell lysates, USP24 labeling; assay type: biochemical; conditions: read-out: IC50, USP24 labeling
[5] = tested on: BaF3, BaF3/p210 and K562 cells; test: Proliferation/viability assay, 48 h; assay type: cell-based; conditions: read-out: EC50, viability
recombinant USP9x [6] = target: T1, recombinant USP9x (Homo sapiens, UniProt Q93008); test: Labeling of recombinant USP9x with Cy5-UbVME; assay type: biochemical; conditions: read-out: IC50, inhibition of labeling of recombinant USP9x with Cy5-UbVME; purified recombinant enzyme
[7] = tested on: Bcr-Abl in BaF3/p210 cells; test: Bcr-Abl levels and aggregation, western blot; assay type: cell-based, mouse
USP7 = USP7 (Mus musculus, UniProt Q6A4J8); test: DUB activity profiling in cell lysates, USP7; assay type: biochemical; conditions: immunoblotting
[8] = tested on: MCF7, NIH3T3 and COS1 cells; test: Proliferation/viability assay, 48 h; assay type: cell-based
USP9x = USP9x (Mus musculus, UniProt P70398); test: DUB activity profiling in cell lysates, USP9x labeling; assay type: biochemical; conditions: read-out: IC50, inhibition of USP9x labeling
recombinant USP9x [9] = target: T1, recombinant USP9x; test: Recombinant DUB assay; assay type: biochemical; conditions: for Ki: read-out: Ki, recombinant USP9x, Ub-AMC hydrolysis
In short: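 Purified recombinant human USP9x was assayed by Ub-AMC hydrolysis. AMC release was monitored fluorimetrically at 37 °C in 50 mM HEPES pH 7.6, 100 mM NaCl, 0.75 mM BME and quantified against AMC standard curves. Slow-binding kinetics were analysed: kon was determined at varied Ub-AMC concentrations to assign inhibition mode, and Ki was derived.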

recombinant UCHL3 = recombinant UCHL3 (Homo sapiens, UniProt P15374); test: Recombinant DUB assay, UCHL3; assay type: biochemical
[10] = tested on: PARP cleavage in BaF3/p210 cells; test: PARP cleavage, western blot; assay type: cell-based, mouse; conditions: 5 μM
USP9x in BaF3/p210 cells = USP9x in BaF3/p210 cells (Mus musculus, UniProt P70398); test: USP9x inhibition in living cells; assay type: cell-based; conditions: read-out: IC50, USP9x inhibition in cells; BaF3/p210 cells treated 4 h
[11] = target: UCH37 in the 19S regulatory particle (Homo sapiens, UniProt Q9Y5K5); test: Activity profiling of UCH37 in 19S regulatory particle with Cy5-UbVME; assay type: biochemical; conditions: read-out: EC50, inhibition of UCH37
[12] = tested on: Bcr-Abl in BaF3/p210 and K562 cells; test: Bcr-Abl ubiquitination; assay type: cell-based; conditions: 5 μM, 2 h
In short: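 BaF3/p210 cells (1 h) or K562 cells (2 h) were exposed to 5 μM test compound or 0.1% DMSO at 37 °C. Lysates were set to 1 mg/mL and pre-cleared with protein G (1 h, 4 °C). Bcr-Abl was immunoprecipitated with anti-cAbl overnight at 4 °C onto protein G beads. Alternatively, K63-linked polyubiquitinated proteins were enriched on RAP80-UIM agarose. Immunoblotting followed.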

catalytic domain of USP7 = catalytic domain of USP7 (Homo sapiens, UniProt Q93009); test: Recombinant DUB assay, USP7 catalytic domain; assay type: biochemical
UCH37 = UCH37 (Mus musculus, UniProt Q9WUP7); test: DUB activity profiling in cell lysates, UCH37 labeling; assay type: biochemical; conditions: read-out: IC50, inhibition of UCH37 labeling

T1 sequence (Q93008 whole entry): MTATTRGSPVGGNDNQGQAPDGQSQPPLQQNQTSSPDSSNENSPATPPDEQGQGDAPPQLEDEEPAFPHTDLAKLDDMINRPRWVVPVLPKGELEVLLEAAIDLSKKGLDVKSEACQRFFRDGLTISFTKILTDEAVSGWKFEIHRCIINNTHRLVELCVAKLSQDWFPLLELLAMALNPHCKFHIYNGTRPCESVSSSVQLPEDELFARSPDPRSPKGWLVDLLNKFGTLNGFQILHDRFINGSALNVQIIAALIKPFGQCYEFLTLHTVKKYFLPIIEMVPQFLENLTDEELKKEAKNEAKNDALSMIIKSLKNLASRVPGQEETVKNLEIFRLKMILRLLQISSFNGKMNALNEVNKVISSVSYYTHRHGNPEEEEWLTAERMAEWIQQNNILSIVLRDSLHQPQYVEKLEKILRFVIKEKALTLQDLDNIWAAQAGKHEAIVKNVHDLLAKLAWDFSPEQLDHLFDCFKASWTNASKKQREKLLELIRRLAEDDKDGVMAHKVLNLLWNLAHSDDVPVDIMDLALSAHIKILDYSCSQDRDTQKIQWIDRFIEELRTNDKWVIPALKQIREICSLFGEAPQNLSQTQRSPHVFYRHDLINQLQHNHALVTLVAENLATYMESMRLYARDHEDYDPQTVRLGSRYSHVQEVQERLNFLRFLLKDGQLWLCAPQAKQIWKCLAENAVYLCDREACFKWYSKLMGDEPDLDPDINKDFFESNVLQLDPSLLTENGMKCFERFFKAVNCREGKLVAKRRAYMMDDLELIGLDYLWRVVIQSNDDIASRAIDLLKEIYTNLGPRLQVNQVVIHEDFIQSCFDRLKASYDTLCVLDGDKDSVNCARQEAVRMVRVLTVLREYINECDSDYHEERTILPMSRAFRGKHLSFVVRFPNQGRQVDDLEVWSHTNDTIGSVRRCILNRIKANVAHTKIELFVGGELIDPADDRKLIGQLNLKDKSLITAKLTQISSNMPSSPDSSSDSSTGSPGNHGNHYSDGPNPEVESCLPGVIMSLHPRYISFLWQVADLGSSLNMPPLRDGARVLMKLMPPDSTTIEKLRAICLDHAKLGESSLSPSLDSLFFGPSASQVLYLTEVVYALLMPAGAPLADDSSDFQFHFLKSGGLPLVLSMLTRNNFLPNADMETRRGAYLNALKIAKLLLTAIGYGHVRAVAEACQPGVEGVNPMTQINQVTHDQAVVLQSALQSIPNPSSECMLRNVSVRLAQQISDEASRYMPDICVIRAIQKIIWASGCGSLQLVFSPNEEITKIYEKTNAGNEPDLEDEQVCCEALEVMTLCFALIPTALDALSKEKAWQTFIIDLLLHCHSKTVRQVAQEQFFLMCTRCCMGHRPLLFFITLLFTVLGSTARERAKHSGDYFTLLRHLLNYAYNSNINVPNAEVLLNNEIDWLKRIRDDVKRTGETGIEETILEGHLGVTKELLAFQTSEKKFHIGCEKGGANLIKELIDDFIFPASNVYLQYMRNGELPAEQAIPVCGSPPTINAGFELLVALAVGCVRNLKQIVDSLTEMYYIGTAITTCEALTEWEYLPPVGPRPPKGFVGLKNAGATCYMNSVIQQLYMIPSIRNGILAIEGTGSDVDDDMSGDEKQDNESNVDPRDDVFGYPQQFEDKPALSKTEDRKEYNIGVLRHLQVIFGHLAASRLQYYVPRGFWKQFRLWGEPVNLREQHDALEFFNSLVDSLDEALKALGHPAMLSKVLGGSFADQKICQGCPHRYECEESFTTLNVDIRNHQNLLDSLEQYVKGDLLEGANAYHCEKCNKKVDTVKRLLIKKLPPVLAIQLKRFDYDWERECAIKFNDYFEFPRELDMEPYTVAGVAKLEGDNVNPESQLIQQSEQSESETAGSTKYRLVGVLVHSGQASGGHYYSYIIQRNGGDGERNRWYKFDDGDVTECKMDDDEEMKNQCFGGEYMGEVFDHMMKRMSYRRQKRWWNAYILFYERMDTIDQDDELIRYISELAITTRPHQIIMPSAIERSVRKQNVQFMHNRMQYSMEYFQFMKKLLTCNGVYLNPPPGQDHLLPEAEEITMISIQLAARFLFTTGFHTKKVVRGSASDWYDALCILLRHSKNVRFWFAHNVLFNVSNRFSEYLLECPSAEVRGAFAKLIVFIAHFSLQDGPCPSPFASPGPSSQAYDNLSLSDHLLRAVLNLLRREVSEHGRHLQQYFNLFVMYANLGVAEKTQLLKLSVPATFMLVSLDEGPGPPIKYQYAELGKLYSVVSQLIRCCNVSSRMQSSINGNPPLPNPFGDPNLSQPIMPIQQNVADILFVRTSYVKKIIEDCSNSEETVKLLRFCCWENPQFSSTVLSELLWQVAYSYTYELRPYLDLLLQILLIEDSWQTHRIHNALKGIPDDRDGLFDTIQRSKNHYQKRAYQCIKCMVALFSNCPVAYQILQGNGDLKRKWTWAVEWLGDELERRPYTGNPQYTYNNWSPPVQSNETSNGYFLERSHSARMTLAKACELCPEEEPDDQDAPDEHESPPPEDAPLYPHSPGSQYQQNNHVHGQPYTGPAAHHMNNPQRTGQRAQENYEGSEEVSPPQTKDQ
Sequence of USP9x in BaF3/p210 cells (P70398 whole entry): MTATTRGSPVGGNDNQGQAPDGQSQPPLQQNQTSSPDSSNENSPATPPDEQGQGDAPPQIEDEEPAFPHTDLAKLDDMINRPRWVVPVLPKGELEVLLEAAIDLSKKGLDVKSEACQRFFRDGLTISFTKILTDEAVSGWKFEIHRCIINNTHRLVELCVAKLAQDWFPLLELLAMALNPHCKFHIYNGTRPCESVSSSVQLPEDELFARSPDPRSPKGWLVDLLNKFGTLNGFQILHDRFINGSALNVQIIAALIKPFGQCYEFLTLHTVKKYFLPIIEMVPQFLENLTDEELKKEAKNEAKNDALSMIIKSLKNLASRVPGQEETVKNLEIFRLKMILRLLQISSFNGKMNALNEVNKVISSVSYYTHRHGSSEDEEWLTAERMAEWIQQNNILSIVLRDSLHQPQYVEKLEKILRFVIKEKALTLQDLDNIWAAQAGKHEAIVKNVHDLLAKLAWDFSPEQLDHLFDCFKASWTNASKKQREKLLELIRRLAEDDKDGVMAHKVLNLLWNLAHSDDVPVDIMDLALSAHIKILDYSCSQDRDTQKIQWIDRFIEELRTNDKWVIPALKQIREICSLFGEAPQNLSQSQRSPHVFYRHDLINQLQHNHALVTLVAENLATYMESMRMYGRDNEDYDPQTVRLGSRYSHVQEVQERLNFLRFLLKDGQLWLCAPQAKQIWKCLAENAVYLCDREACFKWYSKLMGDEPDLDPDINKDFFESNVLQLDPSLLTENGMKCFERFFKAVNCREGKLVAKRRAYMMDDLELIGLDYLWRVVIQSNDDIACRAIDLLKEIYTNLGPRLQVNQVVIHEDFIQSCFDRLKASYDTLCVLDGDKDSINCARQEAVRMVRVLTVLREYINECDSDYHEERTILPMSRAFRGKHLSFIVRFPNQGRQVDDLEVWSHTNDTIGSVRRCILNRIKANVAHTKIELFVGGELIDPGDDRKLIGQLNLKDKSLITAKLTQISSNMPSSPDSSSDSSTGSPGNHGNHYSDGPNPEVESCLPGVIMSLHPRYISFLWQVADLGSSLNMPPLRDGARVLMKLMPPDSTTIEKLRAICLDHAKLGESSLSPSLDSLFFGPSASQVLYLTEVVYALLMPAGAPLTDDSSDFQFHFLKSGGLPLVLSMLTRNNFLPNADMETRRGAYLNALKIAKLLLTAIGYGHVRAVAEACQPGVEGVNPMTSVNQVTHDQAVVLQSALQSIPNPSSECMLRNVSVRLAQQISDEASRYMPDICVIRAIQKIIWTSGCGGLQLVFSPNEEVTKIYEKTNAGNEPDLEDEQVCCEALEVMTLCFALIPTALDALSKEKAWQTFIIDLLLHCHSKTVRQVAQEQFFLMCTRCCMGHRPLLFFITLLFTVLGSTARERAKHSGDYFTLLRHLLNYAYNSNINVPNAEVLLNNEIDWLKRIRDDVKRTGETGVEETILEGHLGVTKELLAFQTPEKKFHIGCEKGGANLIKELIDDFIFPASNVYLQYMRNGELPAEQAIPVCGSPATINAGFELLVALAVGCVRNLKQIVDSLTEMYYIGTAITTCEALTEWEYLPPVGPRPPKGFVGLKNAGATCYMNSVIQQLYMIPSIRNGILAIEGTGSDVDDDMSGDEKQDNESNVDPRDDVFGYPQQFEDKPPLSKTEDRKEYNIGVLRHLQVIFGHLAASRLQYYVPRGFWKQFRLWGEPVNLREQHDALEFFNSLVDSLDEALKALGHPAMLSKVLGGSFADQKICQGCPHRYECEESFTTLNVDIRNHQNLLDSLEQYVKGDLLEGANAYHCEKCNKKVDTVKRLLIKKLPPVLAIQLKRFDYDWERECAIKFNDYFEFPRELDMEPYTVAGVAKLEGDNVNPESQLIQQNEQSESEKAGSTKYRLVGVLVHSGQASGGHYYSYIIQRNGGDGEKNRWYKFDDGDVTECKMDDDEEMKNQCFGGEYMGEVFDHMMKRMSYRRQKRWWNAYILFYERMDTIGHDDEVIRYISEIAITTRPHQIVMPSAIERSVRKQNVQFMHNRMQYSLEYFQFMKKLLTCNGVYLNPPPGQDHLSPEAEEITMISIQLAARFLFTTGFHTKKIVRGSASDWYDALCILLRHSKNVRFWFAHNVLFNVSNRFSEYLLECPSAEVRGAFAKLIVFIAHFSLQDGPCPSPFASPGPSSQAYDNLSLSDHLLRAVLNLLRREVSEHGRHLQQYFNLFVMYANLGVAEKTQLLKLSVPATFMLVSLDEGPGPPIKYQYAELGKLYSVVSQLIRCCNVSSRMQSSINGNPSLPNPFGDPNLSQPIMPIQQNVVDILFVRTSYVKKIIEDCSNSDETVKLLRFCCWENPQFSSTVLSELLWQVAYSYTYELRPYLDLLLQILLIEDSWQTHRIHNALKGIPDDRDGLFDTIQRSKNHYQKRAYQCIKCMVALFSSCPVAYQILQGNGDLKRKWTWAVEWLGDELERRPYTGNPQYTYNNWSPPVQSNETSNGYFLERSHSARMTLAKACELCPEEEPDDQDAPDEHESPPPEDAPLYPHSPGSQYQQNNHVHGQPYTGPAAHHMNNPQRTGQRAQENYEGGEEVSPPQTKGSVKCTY
Sequence of USP9x (P70398 whole entry): as above

Compound: CC(C)C[C@H](NC(=O)[C@H](Cc1ccccc1)NC(=O)c1cnccn1)B(O)O [bortezomib, reference compound]
Increase in GFP fluorescence ([1]; bortezomib 4 μM): 1.5 fold
Effect on K63-linked Ub ([2]; bortezomib 20 nM): no effect
Effect on Mcl-1 levels (Mcl-1 in BaF3/p210 cells): increased
Levels of ubiquitinated Flag-Mcl-1 (Flag-Mcl-1 in COS1 cells): increased
Accumulation of K48-linked HMW-Ub [3]: increased

K0.5 for human 20S proteasome (human 20S proteasome): 12 ± 2 µM
Compound: Cc1cc(=O)oc2cc(NC(=O)[C@H](Cc3ccc(O)cc3)NC(=O)[C@@H](NC(=O)[C@H](CC(C)C)NC(=O)[C@H](CC(C)C)NC(=O)CCC(=O)O)C(C)C)ccc12 [Suc-Leu-Leu-Val-Tyr-AMC] (Suc-LLVY-{AMC})
Apparent K0.5 of proteasome activity of rabbit reticulocyte lysate [4]: 28 ± 3 µM

Compound: O=C1/C(=C/c2ccc([N+](=O)[O-])cc2)CS(=O)(=O)C/C1=C\c1ccc([N+](=O)[O-])cc1 [G5, reference compound]
Labeling of several DUBs (bands between 120 and 300 kDa) (DUBs): reduced

Compound: CCC[C@H](NC(=O)/C(C#N)=C/c1cccc(Br)n1)c1ccccc1 [WP1130, reference compound]
Effect on GFP levels [1]: did not cause an increase
Levels of ubiquitinated Flag-Mcl-1 (Flag-Mcl-1 in COS1 cells): increased
Labeling of several DUBs (bands between 120 and 300 kDa) (DUBs): reduced

Compound: C[S+]([O-])CCCCN=C=S (stereo not shown) [SFN, sulforaphane]
EC50 (cancer cell lines): ~50 µM
Accumulation of K48-linked HMW-Ub [3]: no effect

Compound: S=C=NCCc1ccccc1 [PEITC, phenethyl ITC]
Effect on GFP levels [1]: did not increase
IC50 (USP24): 28 ± 5 µM
EC50 [5]: 1000 to 3000 nM
IC50 (recombinant USP9x [6]): 20 ± 2 µM
Increase in K63-linked Ub [2]: 9-18 fold
Effect on levels of total Bcr-Abl [7]: decreased
Bcr-Abl level, % of its initial level ([7]; 5 μM, within 2 h): 20%
Inhibition of USP7 (USP7): do not inhibit
Fold less sensitive than Mcl-1-dependent cells [8]: 8 to 40 fold
IC50 (USP9x): 15 ± 3 µM
Mode of inhibition of recombinant USP9x (recombinant USP9x [9]): slow binding competitive inhibitors
Ki (recombinant USP9x [9]): 23 ± 2 µM
Inhibition of recombinant UCHL3 (recombinant UCHL3): No inhibition
Time at which PARP cleavage was observed [10]: 4 h
IC50 (USP9x in BaF3/p210 cells): 7 ± 2 µM
EC50 [11]: 36 ± 5 µM
Effect on Mcl-1 levels (Mcl-1 in BaF3/p210 cells): decrease
Bcr-Abl ubiquitination [12]: increase
EC50 (cancer cell lines): 1.8 to 17 µM
Inhibition of the catalytic domain of USP7 (catalytic domain of USP7): No inhibition
Levels of ubiquitinated Flag-Mcl-1 (Flag-Mcl-1 in COS1 cells): increased
IC50 (UCH37): 13 ± 1 µM
Reversibility of inhibition of DUB labeling (DUBs): slowly reversible
Increase in K48-linked Ub [3]: 2 to 4 fold

Compound: CC(C)C[C@@H](C=O)NC(=O)[C@H](CC(C)C)NC(=O)[C@H](CC(C)C)NC(=O)OCc1ccccc1 [MG-132, reference compound] (Cbz-Leu-Leu-Leu-aldehyde)
Effect on Mcl-1 levels (Mcl-1 in BaF3/p210 cells): increased

Compound: S=C=NCc1ccccc1 [BITC, benzyl ITC]
Effect on GFP levels [1]: did not increase
IC50 (USP24): 56 ± 5 µM
EC50 [5]: 1000 to 3000 nM
Increase in K63-linked Ub [2]: 9-18 fold
Effect on levels of total Bcr-Abl [7]: decreased
Bcr-Abl knockdown ([7]; 5 μM, 2 h): essentially complete
Inhibition of USP7 (USP7): do not inhibit
Fold less sensitive than Mcl-1-dependent cells [8]: 8 to 40 fold
IC50 (USP9x): 27 ± 6 µM
Mode of inhibition of recombinant USP9x (recombinant USP9x [9]): slow binding competitive inhibitors
Ki (recombinant USP9x [9]): 25 ± 1 µM
Inhibition of recombinant UCHL3 (recombinant UCHL3): No inhibition
Time at which PARP cleavage was observed [10]: 6 h
IC50 (USP9x in BaF3/p210 cells): 4 ± 1 µM
EC50 [11]: 31 ± 6 µM
Effect on Mcl-1 levels (Mcl-1 in BaF3/p210 cells): decrease
Bcr-Abl ubiquitination [12]: increase
EC50 (cancer cell lines): 1.8 to 17 µM
Inhibition of the catalytic domain of USP7 (catalytic domain of USP7): No inhibition
Levels of ubiquitinated Flag-Mcl-1 (Flag-Mcl-1 in COS1 cells): increased
IC50 (UCH37): 22 ± 4 µM
Reversibility of inhibition of DUB labeling (DUBs): slowly reversible
Increase in K48-linked Ub [3]: 2 to 4 fold
